Source: ChEMBL document CHEMBL1123964, “Potent, long-acting luteinizing hormone-releasing hormone antagonists containing new synthetic amino acids: N,N'-dialkyl-D-homoarginines” (J Med Chem, 1988)
Square brackets hold non-standard residues; d marks the D form. Peptide text beside a SMILES is read from it. dPhe(4-Cl) = N[C@H](Cc1ccc(Cl)cc1)C(=O)O; dPhe(4-F) = N[C@H](Cc1ccc(F)cc1)C(=O)O; d2Nal = N[C@H](Cc1ccc2ccccc2c1)C(=O)O

Key:
[1] = molecular target: T1, Gonadotropin-releasing hormone receptor (Rattus norvegicus) (UniProt P30969); test: Antiovulatory activity on diestrus II following administration as a solution in corn oil (24h earlier) in rat.; format: functional, organism-based
T1 sequence (whole entry): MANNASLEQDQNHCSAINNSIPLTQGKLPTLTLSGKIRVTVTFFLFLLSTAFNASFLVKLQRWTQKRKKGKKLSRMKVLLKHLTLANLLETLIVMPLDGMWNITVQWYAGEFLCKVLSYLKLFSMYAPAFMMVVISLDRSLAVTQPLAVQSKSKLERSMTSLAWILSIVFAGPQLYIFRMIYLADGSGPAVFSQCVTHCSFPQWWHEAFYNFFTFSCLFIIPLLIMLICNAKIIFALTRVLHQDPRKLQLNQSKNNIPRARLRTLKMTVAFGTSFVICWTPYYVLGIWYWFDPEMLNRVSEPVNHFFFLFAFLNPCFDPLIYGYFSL
Summary of the method: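 Female rats with at least two normal 4-day cycles before the test cycle were selected. They received the analogue sc in corn oil at noon on diestrus II, 24 h before the proestrus dosing time. On the morning of expected estrus the oviducts were examined under a dissecting microscope, and freshly ovulated eggs were counted. ED50 was taken from percent ovulating versus log-dose, with 10 rats per dose group and usually three or more dose groups.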

[2] = molecular target: T1, Gonadotropin-releasing hormone receptor (Rattus norvegicus); test: Antiovulatory activity on proestrus was measured by administering as a solution in 50% propylene glycol / 0.9% saline in rat; format: functional
[3] = molecular target: T1, Gonadotropin-releasing hormone receptor (Rattus norvegicus); test: Antiovulatory activity on proestrus following administration of solution in corn oil in rat.; format: functional, organism-based
Summary of the method: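 Rats with at least two normal 4-day cycles were used. They were injected sc with the analogue in corn oil at noon on proestrus, about 2 h before the preovulatory LH-RH surge. Oviducts were removed on the morning of expected estrus and checked microscopically for fresh eggs, which were counted. ED50 came from percent of females ovulating plotted against log-dose, with 10 animals per dose group.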

Structure (SMILES) | ED50 (ug injection-1) [1] | ED50 (ug injection-1) [2] | ED50 (ug injection-1) [3]
CC(=O)N[C@H](Cc1ccc(Cl)cc1)C(=O)N[C@H](Cc1ccc(Cl)cc1)C(=O)N[C@H](Cc1c[nH]c2ccccc12)C(=O)N[C@@H](CO)C(=O)N[C@@H](Cc1ccc(O)cc1)C(=O)N[C@H](CCCCN=C(N)N)C(=O)N[C@@H](CC(C)C)C(=O)N[C@@H](CCCN=C(N)N)C(=O)N1CCC[C@H]1C(=O)N[C@H](C)C(N)=O | < 8 | 1.3 | 2
CCNC(=NCCCC[C@@H](NC(=O)[C@H](Cc1ccc(O)cc1)NC(=O)[C@H](CO)NC(=O)[C@@H](Cc1c[nH]c2ccccc12)NC(=O)[C@@H](Cc1ccc(Cl)cc1)NC(=O)[C@@H](Cc1ccc(Cl)cc1)NC(C)=O)C(=O)N[C@@H](CC(C)C)C(=O)N[C@@H](CCCN=C(N)N)C(=O)N1CCC[C@H]1C(=O)NCC(N)=O)NCC | 16 | 2 | 2.4
CC(=O)N1CCC[C@H]1C(=O)N[C@H](Cc1ccc(F)cc1)C(=O)N[C@H](Cc1ccc2ccccc2c1)C(=O)N[C@@H](CO)C(=O)NC(Cc1ccc(O)cc1)C(=O)N[C@@H](Cc1ccc2ccccc2c1)C(=O)N[C@@H](CC(C)C)C(=O)N[C@@H](CCCN=C(N)N)C(=O)N1CCC[C@H]1C(=O)NCC(N)=O (stereo in doubt) | 140 | 2.2 | 3.3
CNC(=NCCCC[C@@H](NC(=O)[C@H](Cc1ccc(O)cc1)NC(=O)[C@H](CO)NC(=O)[C@@H](Cc1c[nH]c2ccccc12)NC(=O)[C@@H](Cc1ccc(F)cc1)NC(=O)[C@@H](Cc1ccc2ccccc2c1)NC(C)=O)C(=O)N[C@@H](CC(C)C)C(=O)N[C@@H](CCCN=C(N)N)C(=O)N1CCC[C@H]1C(=O)NCC(N)=O)NC | 5 | 1.7 | 0.8
CCCNC(=NCCCC[C@@H](NC(=O)[C@H](Cc1ccc(O)cc1)NC(=O)[C@H](CO)NC(=O)[C@@H](Cc1c[nH]c2ccccc12)NC(=O)[C@@H](Cc1ccc(Cl)cc1)NC(=O)[C@@H](Cc1ccc(Cl)cc1)NC(C)=O)C(=O)N[C@@H](CC(C)C)C(=O)N[C@@H](CCCN=C(N)N)C(=O)N1CCC[C@H]1C(=O)NCC(N)=O)NCCC | 16 | 2.6 | 2.3
CCNC(=NCCCC[C@@H](NC(=O)[C@H](Cc1ccc(O)cc1)NC(=O)[C@H](CO)NC(=O)[C@@H](Cc1c[nH]c2ccccc12)NC(=O)[C@@H](Cc1ccc(Cl)cc1)NC(=O)[C@@H](Cc1c[nH]c2ccccc12)NC(C)=O)C(=O)N[C@@H](CC(C)C)C(=O)N[C@@H](CCCN=C(N)N)C(=O)N1CCC[C@H]1C(=O)NCC(N)=O)NCC |  |  | 3.4
CC(=O)N[C@H](Cc1ccc2ccccc2c1)C(=O)N[C@H](Cc1ccc(F)cc1)C(=O)N[C@H](Cc1c[nH]c2ccccc12)C(=O)N[C@@H](CO)C(=O)N[C@@H](Cc1ccc(O)cc1)C(=O)N[C@H](CCCN=C(N)N)C(=O)N[C@@H](CC(C)C)C(=O)N[C@@H](CCCN=C(N)N)C(=O)N1CCC[C@H]1C(=O)NCC(N)=O (Ac-[d2Nal][dPhe(4-F)][dW]SY[dR]LRPG-NH2) | 9 | 2.4 | 1.1
CCNC(=NCCCC[C@@H](NC(=O)[C@H](Cc1ccc(O)cc1)NC(=O)[C@H](CO)NC(=O)[C@@H](Cc1cccnc1)NC(=O)[C@@H](Cc1ccc(Cl)cc1)NC(=O)[C@@H](Cc1ccc2ccccc2c1)NC(C)=O)C(=O)N[C@@H](CC(C)C)C(=O)N[C@@H](CCCN=C(N)N)C(=O)N1CCC[C@H]1C(=O)N[C@H](C)C(N)=O)NCC | > 4 | 0.6 | 
CNC(=NCCCC[C@@H](NC(=O)[C@H](Cc1ccc(O)cc1)NC(=O)[C@H](CO)NC(=O)[C@@H](Cc1c[nH]c2ccccc12)NC(=O)[C@@H](Cc1ccc(Cl)cc1)NC(=O)[C@@H](Cc1ccc(Cl)cc1)NC(C)=O)C(=O)N[C@@H](CC(C)C)C(=O)N[C@@H](CCCN=C(N)N)C(=O)N1CCC[C@H]1C(=O)N[C@H](C)C(N)=O)NC | 5.6 | 1.6 | 1
CC(=O)N[C@H](Cc1ccc(Cl)cc1)C(=O)N[C@H](Cc1ccc(Cl)cc1)C(=O)N[C@H](Cc1c[nH]c2ccccc12)C(=O)N[C@@H](CO)C(=O)N[C@@H](Cc1ccc(O)cc1)C(=O)N[C@H](CCCN=C(N)N)C(=O)N[C@@H](CC(C)C)C(=O)N[C@@H](CCCN=C(N)N)C(=O)N1CCC[C@H]1C(=O)N[C@H](C)C(N)=O (Ac-[dPhe(4-Cl)][dPhe(4-Cl)][dW]SY[dR]LRP[dA]-NH2) | 5 | 1.7 | 1.2
CC(=O)N[C@H](Cc1ccc2ccccc2c1)C(=O)N[C@H](Cc1ccc(Cl)cc1)C(=O)N[C@H](Cc1cccnc1)C(=O)N[C@@H](CO)C(=O)N[C@@H](Cc1ccc(O)cc1)C(=O)N[C@H](CCCN=C(N)N)C(=O)N[C@@H](CC(C)C)C(=O)N[C@@H](CCCN=C(N)N)C(=O)N1CCC[C@H]1C(=O)N[C@H](C)C(N)=O |  | 0.5 | 0.3

Results, then the compound that gave them:

ED50 (ug injection-1) [1] | ED50 (ug injection-1) [2] | ED50 (ug injection-1) [3] | Structure (SMILES)
12 | 2.4 | 4.7 | CCCNC(=NCCCC[C@@H](NC(=O)[C@H](Cc1ccc(O)cc1)NC(=O)[C@H](CO)NC(=O)[C@@H](Cc1c[nH]c2ccccc12)NC(=O)[C@@H](Cc1ccc(F)cc1)NC(=O)[C@@H](Cc1ccc2ccccc2c1)NC(C)=O)C(=O)N[C@@H](CC(C)C)C(=O)N[C@@H](CCCN=C(N)N)C(=O)N1CCC[C@H]1C(=O)NCC(N)=O)NCCC
14 | 2.6 | 2 | CCCNC(=NCCCC[C@@H](NC(=O)[C@H](Cc1ccc(O)cc1)NC(=O)[C@H](CO)NC(=O)[C@@H](Cc1c[nH]c2ccccc12)NC(=O)[C@@H](Cc1ccc(Cl)cc1)NC(=O)[C@@H](Cc1ccc(Cl)cc1)NC(C)=O)C(=O)N[C@@H](CC(C)C)C(=O)N[C@@H](CCCN=C(N)N)C(=O)N1CCC[C@H]1C(=O)N[C@H](C)C(N)=O)NCCC
3.5 | 1.6 | 1.4 | CCNC(=NCCCC[C@@H](NC(=O)[C@H](Cc1ccc(O)cc1)NC(=O)[C@H](CO)NC(=O)[C@@H](Cc1c[nH]c2ccccc12)NC(=O)[C@@H](Cc1ccc(F)cc1)NC(=O)[C@@H](Cc1ccc2ccccc2c1)NC(C)=O)C(=O)N[C@@H](CC(C)C)C(=O)N[C@@H](CCCN=C(N)N)C(=O)N1CCC[C@H]1C(=O)NCC(N)=O)NCC
3.3 | 1.7 | 1.6 | CCNC(=NCCCC[C@@H](NC(=O)[C@H](Cc1ccc(O)cc1)NC(=O)[C@H](CO)NC(=O)[C@@H](Cc1c[nH]c2ccccc12)NC(=O)[C@@H](Cc1ccc(Cl)cc1)NC(=O)[C@@H](Cc1ccc(Cl)cc1)NC(C)=O)C(=O)N[C@@H](CC(C)C)C(=O)NC(CCCN=C(N)N)C(=O)N1CCC[C@H]1C(=O)N[C@H](C)C(N)=O)NCC (some centres undefined)
9.5 | 0.55 |  | CCNC(=NCCCC[C@@H](NC(=O)[C@H](Cc1ccc(O)cc1)NC(=O)[C@H](CO)NC(=O)[C@@H](Cc1c[nH]c2ccccc12)NC(=O)[C@@H](Cc1ccc(Cl)cc1)NC(=O)[C@@H](Cc1ccc2ccccc2c1)NC(C)=O)C(=O)N[C@@H](CC(C)C)C(=O)N[C@@H](CCCN=C(N)N)C(=O)N1CCC[C@H]1C(=O)NNC(N)=O)NCC
2.5 | 2 | 1 | CCNC(=NCCCC[C@@H](NC(=O)[C@H](Cc1ccc(O)cc1)NC(=O)[C@H](CO)NC(=O)[C@@H](Cc1c[nH]c2ccccc12)NC(=O)[C@@H](Cc1ccc(Cl)cc1)NC(=O)[C@@H](Cc1ccc2ccccc2c1)NC(C)=O)C(=O)N[C@@H](CC(C)C)C(=O)N[C@@H](CCCN=C(N)N)C(=O)N1CCC[C@H]1C(=O)NCC(N)=O)NCC
< 4 | 0.5 |  | CCNC(=NCCCC[C@@H](NC(=O)[C@H](Cc1ccc(O)cc1)NC(=O)[C@H](CO)NC(=O)[C@@H](Cc1c[nH]c2ccccc12)NC(=O)[C@@H](Cc1ccc(Cl)cc1)NC(=O)[C@@H](Cc1ccc2ccccc2c1)NC(C)=O)C(=O)N[C@@H](CC(C)C)C(=O)N[C@@H](CCCN=C(N)N)C(=O)N1CCC[C@H]1C(=O)N[C@H](C)C(N)=O)NCC (stereo in doubt; 25)
 |  | 1.7 | CCNC(=NCCCC[C@@H](NC(=O)[C@H](Cc1ccc(O)cc1)NC(=O)[C@H](CO)NC(=O)[C@@H](Cc1ccc2ccccc2c1)NC(=O)[C@@H](Cc1ccc(Cl)cc1)NC(=O)[C@@H](Cc1ccc2ccccc2c1)NC(C)=O)C(=O)N[C@@H](CC(C)C)C(=O)N[C@@H](CCCN=C(N)N)C(=O)N1CCC[C@H]1C(=O)N[C@H](C)C(N)=O)NCC
> 16 | 3.4 |  | CCCCNC(=NCCCC[C@@H](NC(=O)[C@H](Cc1ccc(O)cc1)NC(=O)[C@H](CO)NC(=O)[C@@H](Cc1c[nH]c2ccccc12)NC(=O)[C@@H](Cc1ccc(Cl)cc1)NC(=O)[C@@H](Cc1ccc2ccccc2c1)NC(C)=O)C(=O)N[C@@H](CC(C)C)C(=O)N[C@@H](CCCN=C(N)N)C(=O)N1CCC[C@H]1C(=O)N[C@H](C)C(N)=O)NCCCC
2.5 | 0.7 | 0.5 | CCNC(=NCCCC[C@@H](NC(=O)[C@H](Cc1ccc(O)cc1)NC(=O)[C@H](CO)NC(=O)[C@@H](Cc1c[nH]c2ccccc12)NC(=O)[C@@H](Cc1ccc(Cl)cc1)NC(=O)[C@@H](Cc1ccc2ccccc2c1)NC(C)=O)C(=O)N[C@@H](CC(C)C)C(=O)N[C@@H](CCCN=C(N)N)C(=O)N1CCC[C@H]1C(=O)N[C@H](C)C(N)=O)NCC (stereo in doubt)
